How the values were obtained:
[1] = Percent survivors at dose 600 umol/kg day; assay type: functional, Mus musculus
Outline: (§1)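 Adult female Swiss mice (20–25 g) had chow and water ad libitum. The retinoid was homogenized as a suspension in aqueous 8% Cremophor EL plus 10% propylene glycol. It was given ip as 10 weekday injections over 14 days. Controls received vehicle alone. Survivors were weighed on days 1, 5, 10 and 15, and dates of death were recorded. Survival was scored at days 8 and 15.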

Cricetinae gen. sp. [2] = test: Activity of compound the was expressed as ratio of active hamster tracheal organ cultures(TOC) to the total cultures at 10e-10 M concentration; 18/19; assay type: functional, Cricetulus griseus, Trachea
Outline: (§2)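 Tracheal organ cultures came from vitamin A-deficient hamsters. Each culture was scored for reversal of keratinization and reported as active cultures out of total cultures at each retinoid concentration tested (10⁻⁸ to 10⁻¹² M). The protocol followed earlier published methods.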

[3] = Percent survivors at dose 67 umol/kg day; assay type: functional, Mus musculus; outline: as §1
[4] = Percent survivors at dose 100 umol/kg day; assay type: functional, Mus musculus; outline: as §1
Cricetinae gen. sp. [5] = test: Molarity required to effect reversal of keratinization in 50% of cultures.; assay type: functional, Cricetulus griseus
[6] = Percent survivors at dose 300 umol/kg day; assay type: functional, Mus musculus; outline: as §1
[7] = Percent survivors at dose 200 umol/kg day; assay type: functional, Mus musculus; outline: as §1
Mus musculus [8] = species: Mus musculus; test: Tested for relative activity in a 20-week anti-papilloma experiment in female CD-1 mice at dose 1.7 nmol; assay type: functional
Outline: (§3)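 Female Charles River CD-1 mice, 8 weeks old, in random groups of 25–30, were shaved 2 days before initiation with 200 nmol DMBA in acetone on the back. From 2 weeks on, 8.5 nmol TPA was applied twice weekly for 20 weeks. Retinoid in 0.2 mL acetone, or acetone alone for controls, was given 1 h before each TPA dose. Papillomas were counted weekly, and mean papillomas per mouse were compared with controls at 20 weeks.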

Mus musculus [9] = species: Mus musculus; test: Tested for relative activity in a 20-week anti-papilloma experiment in female CD-1 mice at dose 17 nmol; assay type: functional; outline: as §3
[10] = Mortality range in days at dose 200 umol/kg day; 14-15; assay type: functional, Mus musculus; outline: as §1
[11] = Percent survivors at dose 33 umol/kg day; assay type: functional, Mus musculus; outline: as §1
[12] = Mortality range in days at dose 300 umol/kg day; 10-14; assay type: functional, Mus musculus; outline: as §1
Mus musculus [13] = species: Mus musculus; test: Tested for percentage of mice with papillomas in a 20-week anti-papilloma experiment in female CD-1 mice at dose 170 nmol
Cricetinae gen. sp. [14] = test: Activity of compound the was expressed as ratio of active hamster tracheal organ cultures(TOC) to the total cultures at 10e-11 M concentration; 10/20; assay type: functional, Cricetulus griseus, Trachea; outline: as §2
Mus musculus [15] = species: Mus musculus; test: Percent decrease in average number of papillomas at dose 17 nmol *-p<0.001; assay type: functional; outline: as §3
Mus musculus [16] = species: Mus musculus; test: Percent decrease in average number of papillomas at dose 170 nmol *-p<0.001; assay type: functional; outline: as §3
Mus musculus [17] = species: Mus musculus; test: Percent decrease in average number of papillomas at dose 1.7 nmol *-p<0.01; assay type: functional; outline: as §3
[18] = Mortality range in days at dose 600 umol/kg day; 7-13; assay type: functional, Mus musculus; outline: as §1
Cricetinae gen. sp. [19] = test: Activity of compound the was expressed as ratio of active hamster tracheal organ cultures(TOC) to the total cultures at 10e-12 M concentration; 3/19; assay type: functional, Cricetulus griseus, Trachea; outline: as §2
Cricetinae gen. sp. [20] = test: Activity of compound the was expressed as ratio of active hamster tracheal organ cultures(TOC) to the total cultures at 10e-8 M concentration; 4/7; assay type: functional, Cricetulus griseus, Trachea; outline: as §2
[21] = target: T1, Ornithine decarboxylase (Mus musculus) (UniProt P00860); test: Inhibition of the induction of ornithine decarboxylase in mouse epidermis by the tumor promoter 12-O-tetradecanoylphorbol-13-acetate (ODC) at dose 1.7 nmol * Inhibition not significant
T1 sequence (whole entry): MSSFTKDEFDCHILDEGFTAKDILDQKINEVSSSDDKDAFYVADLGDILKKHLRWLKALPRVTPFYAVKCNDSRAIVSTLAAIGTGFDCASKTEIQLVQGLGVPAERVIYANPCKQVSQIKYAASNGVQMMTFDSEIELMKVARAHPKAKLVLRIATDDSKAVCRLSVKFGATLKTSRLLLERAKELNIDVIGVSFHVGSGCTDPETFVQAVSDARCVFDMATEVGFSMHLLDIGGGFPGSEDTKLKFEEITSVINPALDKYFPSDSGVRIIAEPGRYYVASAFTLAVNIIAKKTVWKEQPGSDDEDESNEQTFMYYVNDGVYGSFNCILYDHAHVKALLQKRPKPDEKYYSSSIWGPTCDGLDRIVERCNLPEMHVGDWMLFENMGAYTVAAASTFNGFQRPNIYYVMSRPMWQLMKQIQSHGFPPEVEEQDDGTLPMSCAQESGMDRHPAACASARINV

[22] = target: T1, Ornithine decarboxylase (Mus musculus); test: Inhibition of the induction of ornithine decarboxylase in mouse epidermis by the tumor promoter 12-O-tetradecanoylphorbol-13-acetate (ODC) at dose 17 nmol * p<0.01
Cricetinae gen. sp. [23] = test: Activity of compound the was expressed as ratio of active hamster tracheal organ cultures(TOC) to the total cultures at 10e-9 M concentration; 3/7; assay type: functional, Cricetulus griseus, Trachea; outline: as §2
Cricetinae gen. sp. [24] = test: Activity of compound the was expressed as ratio of active hamster tracheal organ cultures(TOC) to the total cultures at 10e-10 M concentration; 1/6; assay type: functional, Cricetulus griseus, Trachea; outline: as §2
[25] = target: T1, Ornithine decarboxylase (Mus musculus); test: Inhibition of the induction of ornithine decarboxylase in mouse epidermis by the tumor promoter 12-O-tetradecanoylphorbol-13-acetate (ODC) at dose 1.7 nmol
[26] = target: T1, Ornithine decarboxylase (Mus musculus); test: Inhibition of the induction of ornithine decarboxylase in mouse epidermis by the tumor promoter 12-O-tetradecanoylphorbol-13-acetate (ODC) at dose 17 nmol; Inhibition not significant
Cricetinae gen. sp. [27] = test: Activity of compound the was expressed as ratio of active hamster tracheal organ cultures(TOC) to the total cultures at 10e-10 M concentration; 1/7; assay type: functional, Cricetulus griseus, Trachea; outline: as §2
Cricetinae gen. sp. [28] = test: Activity of compound the was expressed as ratio of active hamster tracheal organ cultures(TOC) to the total cultures at 10e-9 M concentration; 1/7; assay type: functional, Cricetulus griseus, Trachea; outline: as §2
[29] = target: T1, Ornithine decarboxylase (Mus musculus); test: Inhibition of the induction of ornithine decarboxylase in mouse epidermis by the tumor promoter 12-O-tetradecanoylphorbol-13-acetate (ODC) at dose 1.7 nmol; Inhibition not significant
Cricetinae gen. sp. [30] = test: Activity of compound the was expressed as ratio of active hamster tracheal organ cultures(TOC) to the total cultures at 10e-8 M concentration; 2/7; assay type: functional, Cricetulus griseus, Trachea; outline: as §2
Cricetinae gen. sp. [31] = test: Activity of compound the was expressed as ratio of active hamster tracheal organ cultures(TOC) to the total cultures at 10e-10 M concentration; 21/22; assay type: functional, Cricetulus griseus, Trachea
Cricetinae gen. sp. [32] = test: Activity of compound the was expressed as ratio of active hamster tracheal organ cultures(TOC) to the total cultures at 10e-12 M concentration; 4/15; assay type: functional, Cricetulus griseus, Trachea
Cricetinae gen. sp. [33] = test: Activity of compound the was expressed as ratio of active hamster tracheal organ cultures(TOC) to the total cultures at 10e-11 M concentration; 17/22; assay type: functional, Cricetulus griseus, Trachea
Cricetinae gen. sp. [34] = test: Activity of compound the was expressed as ratio of active hamster tracheal organ cultures(TOC) to the total cultures at 10e-10 M concentration; 4/15; assay type: functional, Cricetulus griseus, Trachea; conditions: at 0.0001 µM
Cricetinae gen. sp. [35] = test: Activity of compound the was expressed as ratio of active hamster tracheal organ cultures(TOC) to the total cultures at 10e-11 M concentration; 1/8; assay type: functional, Cricetulus griseus, Trachea; conditions: at 10 pM
[36] = target: T1, Ornithine decarboxylase (Mus musculus); test: TInhibition of the induction of ornithine decarboxylase in mouse epidermis by the tumor promoter 12-O-tetradecanoylphorbol-13-acetate (ODC) at dose 17 nmol
Cricetinae gen. sp. [37] = test: Activity of compound the was expressed as ratio of active hamster tracheal organ cultures(TOC) to the total cultures at 10e-9 M concentration; 14/15; assay type: functional, Cricetulus griseus, Trachea; conditions: at 0.001 µM
Cricetinae gen. sp. [38] = test: Activity of compound the was expressed as ratio of active hamster tracheal organ cultures(TOC) to the total cultures at 10e-8 M concentration; 7/7; assay type: functional, Cricetulus griseus, Trachea; conditions: at 0.01 µM

CC1=C(/C=C/C(C)=C/C=C/C(C)=C/C(=O)O)C(C)(C)CCC1 [TRETINOIN]
Survivors at day 8 [1]: 95%
Survivors at day 15 [1]: 0%
Activity (Cricetinae gen. sp. [2]): 18%
Survivors at day 8 [3]: 100%
Survivors at day 15 [3]: 100%
Survivors at day 8 [4]: 100%
Survivors at day 15 [4]: 100%
ED50 (Cricetinae gen. sp. [5]): 1e-11
Survivors at day 8 [6]: 100%
Survivors at day 15 [6]: 0%
Survivors at day 8 [7]: 100%
Survivors at day 15 [7]: 63%
Activity (Mus musculus [8]): 69%
Activity (Mus musculus [9]): 47%
Mortality range [10]: 15 days
Survivors at day 8 [11]: 100%
Survivors at day 15 [11]: 100%
Mortality range [12]: 14 days
mice with papillomas % (Mus musculus [13]): 40%
Activity (Cricetinae gen. sp. [14]): 10%
Decrease (Mus musculus [15]): 74.1%
Decrease (Mus musculus [16]): 89.6%
Decrease (Mus musculus [17]): 56.2%
Mortality range [18]: 13 days
Activity (Cricetinae gen. sp. [19]): 3%

CCOC(=O)c1ccc(/C=C/c2ccc3c(c2)C2CCC3C2)cc1 (stereo not given)
Activity (Cricetinae gen. sp. [20]): 4%
ED50 (Cricetinae gen. sp. [5]): 3e-09
inhibition [21]: 15%
inhibition [22]: 39%
Activity (Cricetinae gen. sp. [23]): 43%
Activity (Cricetinae gen. sp. [24]): 1%

CC1=C(/C=C/C(C)=C/c2ccc(C(=O)O)cc2)C(C)(C)CCC1
ED50 (Cricetinae gen. sp. [5]): 3e-10
inhibition [25]: 77%

CC1=C(c2ccc(/C=C/C(C)=C/C(=O)O)c(C)c2)C(C)(C)CCC1
ED50 (Cricetinae gen. sp. [5]): >1e-08
inhibition [26]: 23%
Activity (Cricetinae gen. sp. [27]): 1%
Activity (Cricetinae gen. sp. [28]): 1%
inhibition [29]: 9%
Activity (Cricetinae gen. sp. [30]): 2%

CC1(C)CCC(C)(C)c2cc(-c3ccc4cc(C(=O)O)ccc4c3)ccc21
Activity (Cricetinae gen. sp. [31]): 21%
ED50 (Cricetinae gen. sp. [5]): 3e-12
Activity (Cricetinae gen. sp. [32]): 4%
Activity (Cricetinae gen. sp. [33]): 17%

CC1=C(CC/C(C)=C/c2ccc(C(=O)O)cc2)C(C)(C)CCC1
Activity (Cricetinae gen. sp. [34]): 4 active cultures
ED50 (Cricetinae gen. sp. [5]): 3e-10
inhibition [25]: 45%
Activity (Cricetinae gen. sp. [35]): 1 active cultures
inhibition [36]: 83%
Activity (Cricetinae gen. sp. [37]): 14 active cultures
Activity (Cricetinae gen. sp. [38]): 7%

— ChEMBL document CHEMBL1122522, “Conformationally restricted retinoids” (1984)
